Measured values: ChEMBL document CHEMBL2057095, “Discovery and SAR of orally efficacious tetrahydropyridopyridazinone PARP inhibitors for the treatment of cancer” (Bioorg Med Chem, 2012)

How the values were obtained:
[1] = AUC (0 to 3 hrs) in mouse at 10 mg/kg, po; format: ADME, organism-based; set-up: time < 3 hr, dose 10 mg/kg, route oral; settings: plasma
Summary of the method: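 Screening mouse PK: single oral dose of 10 mg/kg; plasma concentrations determined up to 3 h.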

[2] = Half life in mouse at 3 mg/kg, iv; format: ADME, organism-based; set-up: dose 3 mg/kg, route intravenous; settings: in vivo
Summary of the method: (§1)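 Standard mouse PK: oral dose of 10 mg/kg and intravenous dose of 3 mg/kg; plasma concentrations determined up to 8 h.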

[3] = Volume of distribution at steady state in mouse at 10 mg/kg, po and 3 mg/kg, iv; format: ADME, organism-based; settings: in vivo, read-out: Vdss; summary of the method: as §1
[4] = Cmax in mouse at 10 mg/kg, po; format: ADME, organism-based; set-up: dose 10 mg/kg, route oral; settings: in vivo; summary of the method: as §1
Mus musculus [5] = test: (§2) Clearance in mouse at 10 mg/kg, po and 3 mg/kg, iv; format: ADME, organism-based; settings: in vivo; summary of the method: as §1
Mus musculus [6] = test: (§3) AUC (0 to 8 hrs) in mouse at 10 mg/kg, po; format: ADME, organism-based, Plasma; set-up: time < 8 hr, dose 10 mg/kg, route oral; settings: in vivo, 8 h; summary of the method: as §1
Mus musculus [7] = test: (§4) Oral bioavailability in mouse at 10 mg/kg; format: ADME, organism-based; settings: in vivo; summary of the method: as §1
Mus musculus [8] = test: Toxicity in C57BL/6 mouse bearing B16F10 tumor assessed as body weight loss at 60 mg/kg/day, po administered BID from day 5 to day 10 post-tumor implantation co-administered with temozolomide relative to vehicle-treated control; settings: in vivo
Mus musculus [9] = test: Toxicity in C57BL/6 mouse bearing B16F10 tumor assessed as body weight loss at 30 mg/kg/day, po administered BID from day 5 to day 10 post-tumor implantation co-administered with temozolomide relative to vehicle-treated control; format: organism-based; set-up: route oral; settings: in vivo
Summary of the method: (§5)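 Syngeneic B16F10 melanoma: 6 × 10⁴ cells in 50% matrigel injected s.c. into the flank of female C57BL/6 mice, 6–8 weeks old, 20 g. PARP inhibitor given orally on days 5–10 at 10, 30 or 60 mg/kg/day, bid. TMZ given orally at 50 mg/kg/day, qd, days 5–10. Tumor growth and body weight followed to day 21.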

B16-F10 [10] = test: Potentiation of temozolomide-induced antitumor activity against mouse B16F10 cells xenografted in po dosed C57BL/6 mouse assessed as tumor growth inhibition administered BID from day 5 to day 10 post-tumor implantation; format: functional, organism-based; summary of the method: as §5
Mus musculus [11] = test: Toxicity in C57BL/6 mouse bearing B16F10 tumor assessed as mortality at 10 to 30 mg/kg/day, po administered BID from day 5 to day 10 post-tumor implantation co-administered with temozolomide; format: organism-based; set-up: route oral; settings: in vivo
Mus musculus [12] = test: Toxicity in C57BL/6 mouse bearing B16F10 tumor assessed as body weight loss at 50 mg/kg/day, po administered QD from day 5 to day 10 post-tumor implantation relative to vehicle-treated control; format: organism-based; set-up: route oral; settings: in vivo; summary of the method: as §5
Mus musculus [13] = test: Antitumor activity against B16F10 tumor xenografted in C57BL/6 mouse assessed as tumor growth inhibition at 50 mg/kg/day, po administered QD from day 5 to day 10 post-tumor implantation; format: organism-based; set-up: route oral; settings: C57BL/6, B16-F10, po, read-out: GI; summary of the method: as §5
Mus musculus [14] = test: Toxicity in C57BL/6 mouse bearing B16F10 tumor assessed as body weight loss at 50 mg/kg/day, po administered QD from day 5 to day 9 post-tumor implantation relative to vehicle-treated control; format: organism-based; set-up: route oral; settings: in vivo
Summary of the method: (§6)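 Syngeneic B16F10 model: 6 × 10⁴ cells with 50% matrigel implanted s.c. into the flank of female C57BL/6 mice (6–8 weeks, 20 g). […] TMZ given orally at 50 mg/kg/day once daily over the same days. Tumor growth and body weight monitored.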

Mus musculus [15] = test: (§7) Toxicity in C57BL/6 mouse bearing B16F10 tumor assessed as body weight loss at […], po administered BID from day 5 to day 9 post-tumor implantation co-administered with temozolomide relative to vehicle-treated control; format: organism-based; set-up: route oral; settings: in vivo
Mus musculus [16] = test: Toxicity in C57BL/6 mouse bearing B16F10 tumor assessed as body weight loss at 5 mg/kg/day, po administered BID from day 5 to day 9 post-tumor implantation co-administered with temozolomide relative to vehicle-treated control; format: organism-based; set-up: route oral; settings: in vivo; summary of the method: as §6
[17] = as §2; format: ADME, organism-based; settings: in vivo; summary of the method: as §1
B16-F10 [18] = test: Potentiation of TMZ antitumor activity against mouse B16F10 cells xenografted in po dosed C57BL/6 mouse assessed as increase in tumor growth inhibition administered BID from day 5 to day 9 post-tumor implantation; format: functional, organism-based; summary of the method: as §6
Mus musculus [19] = test: as §7; format: organism-based; set-up: route oral; settings: in vivo; remark: listed apart in the source
[20] = as §3; format: ADME, organism-based, Plasma; set-up: time < 8 hr, dose 10 mg/kg, route oral; settings: plasma; summary of the method: as §1
[21] = as §4; format: ADME, organism-based; settings: in vivo; summary of the method: as §1

Row | AUC(0-t) at 3 h [1] | half-life [2] | Vd [3] | Cmax [4] | CL (Mus musculus [5]) | AUC (Mus musculus [6]) | F (Mus musculus [7]) | SMILES | further results
1 | 70 ng·h/mL | – | – | – | – | – | – | O=C(c1cc(Cc2n[nH]c(=O)c3c2NCCC3)ccc1F)N1CCN(C(=O)C(F)(F)F)CC1 | –
2 | 70 ng·h/mL | – | – | – | – | – | – | CC(=O)N1CCN(C(=O)c2cc(Cc3n[nH]c(=O)c4c3NCCC4)ccc2F)CC1 | –
3 | – | 21.6 min | 2.33 L/kg | 1030 ng/mL | 75.8 mL/min/kg | 2380 ng·h/mL | 48% | O=C(c1cc(Cc2n[nH]c(=O)c3c2CCCC3)ccc1F)N1CCN(c2ncccn2)CC1 | –
4 | 2900 ng·h/mL | – | – | – | – | – | – | O=C(c1cc(Cc2n[nH]c(=O)c3c2NCCC3)ccc1F)N1CCN(c2ccccc2)CC1 | –
5 | – | 66 min | 9.48 L/kg | 1090 ng/mL | 98.7 mL/min/kg | 2700 ng·h/mL | 74% | O=C(c1cc(Cc2n[nH]c(=O)c3c2CCCC3)ccc1F)N1CCN(c2ccccn2)CC1 | –
6 | – | – | – | – | – | – | – | Cn1nnc2c(C(N)=O)ncn2c1=O [TEMOZOLOMIDE] | Activity (Mus musculus [12]): 1%; inhibition at 50 mg/kg (Mus musculus [13]): 30%; Activity (Mus musculus [14]): 2%
7 | 2900 ng·h/mL | 156 min | 7.66 L/kg | 2010 ng/mL | – | – | – | O=C(c1cc(Cc2n[nH]c(=O)c3c2NCCC3)ccc1F)N1CCN(c2ccccn2)CC1 | Activity (Mus musculus [15]): 3%; Activity (Mus musculus [16]): 21%; clearance [17]: 34 mL/min/kg; Activity (B16-F10 [18]): Dose-dependent effect; Activity (Mus musculus [19]): 3%; AUC(0-t) at 8 h [20]: 5950 ng·h/mL; bioavailability [21]: 67%
8 | – | 16.8 min | 4.78 L/kg | 140 ng/mL | 195.3 mL/min/kg | 330 ng·h/mL | 13% | O=C1CCCN1c1cc(Cc2n[nH]c(=O)c3c2CCCC3)ccc1F | –
9 | 70 ng·h/mL | – | – | – | – | – | – | O=C1CCCC(=O)N1c1cc(Cc2n[nH]c(=O)c3c2NCCC3)ccc1F | –
10 | 2900 ng·h/mL | 232 min | 4.99 L/kg | 5600 ng/mL | – | – | – | O=C(c1cc(Cc2n[nH]c(=O)c3c2NCCC3)ccc1F)N1CCN(c2ncccn2)CC1 | clearance [17]: 14.8 mL/min/kg; AUC(0-t) at 8 h [20]: 9060 ng·h/mL; bioavailability [21]: 36%

Row | SMILES | AUC(0-t) at 3 h [1] | half-life [2] | Vd [3] | Cmax [4] | CL (Mus musculus [5]) | AUC (Mus musculus [6]) | F (Mus musculus [7]) | further results
11 | O=C1CCCN1c1cc(Cc2n[nH]c(=O)c3c2NCCC3)ccc1F | – | 29.4 min | 5.25 L/kg | 1500 ng/mL | 124 mL/min/kg | 3110 ng·h/mL | 106% | Activity (Mus musculus [8]): 12%; Activity (Mus musculus [9]): 3%; Activity (B16-F10 [10]): Dose-dependent effect; Activity (Mus musculus [11]): Non-toxic
